Hits are enriched below; roughly 12% of the tested compounds scored in any of these assays.
Lmaj promast: reduces viability of Leishmania major promastigotes. AID 1063. resazurin fluorescence viability. inhibition, % at 10 µM. 9% of 200,000 active; in the data active means inhibition above about 50%;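 further: promastigotes grown with compound for 44 hours at 28 °C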
ABCB1 inh: human ABCB1 inhibition, ABCG2 as counter-screen | P08183 | 0.067% of 190,000 active | CCRF-Adr cells, JC-1 efflux, flow cytometry | inhibition, % at 6.6 µM | AID 1326; in the data active means inhibition above about 40%;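 further: 0% = vehicle and 100% = reference inhibitor; higher value means more JC-1 retained so stronger ABCB1 efflux block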
Target sequence (P08183 whole entry, looked up): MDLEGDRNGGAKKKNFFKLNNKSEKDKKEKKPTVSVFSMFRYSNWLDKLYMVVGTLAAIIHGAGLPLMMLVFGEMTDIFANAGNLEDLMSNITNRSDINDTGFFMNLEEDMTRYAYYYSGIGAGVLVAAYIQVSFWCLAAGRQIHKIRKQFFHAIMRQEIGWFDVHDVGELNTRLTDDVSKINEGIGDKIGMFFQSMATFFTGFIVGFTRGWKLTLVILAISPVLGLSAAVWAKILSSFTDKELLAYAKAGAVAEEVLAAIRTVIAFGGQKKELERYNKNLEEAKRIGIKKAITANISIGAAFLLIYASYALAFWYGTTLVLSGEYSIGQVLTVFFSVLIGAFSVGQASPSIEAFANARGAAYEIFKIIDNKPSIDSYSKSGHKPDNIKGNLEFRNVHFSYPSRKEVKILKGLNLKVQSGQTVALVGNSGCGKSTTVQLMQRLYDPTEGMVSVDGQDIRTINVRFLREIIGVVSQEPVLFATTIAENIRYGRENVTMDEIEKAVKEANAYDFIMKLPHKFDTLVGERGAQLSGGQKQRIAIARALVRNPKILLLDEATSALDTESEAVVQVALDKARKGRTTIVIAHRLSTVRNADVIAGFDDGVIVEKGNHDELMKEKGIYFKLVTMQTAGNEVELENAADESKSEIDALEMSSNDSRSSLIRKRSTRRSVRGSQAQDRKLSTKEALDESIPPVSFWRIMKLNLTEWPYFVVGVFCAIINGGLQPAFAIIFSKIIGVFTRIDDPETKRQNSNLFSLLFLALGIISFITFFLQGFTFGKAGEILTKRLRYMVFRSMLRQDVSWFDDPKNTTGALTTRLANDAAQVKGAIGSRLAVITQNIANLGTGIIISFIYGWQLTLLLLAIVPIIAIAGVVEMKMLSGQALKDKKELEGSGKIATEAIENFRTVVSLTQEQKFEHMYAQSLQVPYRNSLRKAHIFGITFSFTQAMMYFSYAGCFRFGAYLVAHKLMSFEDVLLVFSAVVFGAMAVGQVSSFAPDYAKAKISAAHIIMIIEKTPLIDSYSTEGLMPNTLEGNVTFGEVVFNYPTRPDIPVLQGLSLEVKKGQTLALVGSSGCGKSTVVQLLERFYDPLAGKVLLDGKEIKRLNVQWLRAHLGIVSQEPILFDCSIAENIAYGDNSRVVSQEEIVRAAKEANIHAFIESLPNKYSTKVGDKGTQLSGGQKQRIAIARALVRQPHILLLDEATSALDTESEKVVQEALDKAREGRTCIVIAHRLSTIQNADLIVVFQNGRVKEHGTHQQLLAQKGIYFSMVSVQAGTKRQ
ABCG2 block: inhibitors of human ABCG2 transporter, ABCB1 counter-screen | IgMXP3 cells, JC-1 efflux, flow cytometry | inhibition, % at 6.6 µM | 0.1% of 190,000 active;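 active means inhibition above 80%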;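 further: 0% = DMSO and 100% = nicardipine control wells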
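Test system: IgMXP3 (ABCG2) plus far-red-tagged CCRF-Adr (ABCB1) cells. Reagent: JC-1 dye as substrate. Timing: 10 min exposure at 25 °C with rotation, no wash. Measured by: flow cytometric JC-1 green MFI at 530 nm. Read-out: percent efflux inhibition, scaled nicardipine 100% to DMSO 0%. Control set: nicardipine and DMSO wells.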
WT yeast gro inh: growth inhibition of WT yeast, mitochondrial fusion screen. mitochondrial fusion phenotypic screen, WT strain. inhibition, % at 10 µM. 2.1% of 190,000 active. AID 1362; in the data active means inhibition above about 58%; tested in S. cerevisiae
RAM inhibit: yeast RAM network inhibition | S. cerevisiae dse1pr::URA3 reporter, 5-FOA growth OD615, 2 d; analog-sensitive cbk1-as2 kinase mutant strain | inhibition, % at 50 µM | 1.8% of 190,000 active;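 active means inhibition above a set limit, 3 SD over mean compound inhibition, cut at about 8.4% in these data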;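 further: 0% = DMSO-only wells with no growth and 100% = 10 µM 1-NA-PP1 full growth; inhibition rescues growth on 5-FOA so higher OD means more RAM inhibition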
The depositor's hits bear a star.

Results for O=C(CSc1n[nH]c(-c2ccccc2)n1)Nc1ncccn1 ?
Lmaj promast: -2; ABCB1 inh: 0; ABCG2 block: 1; WT yeast gro inh: 1; RAM inhibit: 2

Results for CCOc1ccc(NC(=O)Cn2nnc(C(=O)NCc3ccccc3OC)c2N)cc1 ?
Lmaj promast: -4; ABCB1 inh: 0; ABCG2 block: -1; WT yeast gro inh: -8; RAM inhibit: 9.9*

How did NCCOc1ccc(C23CC4CC(CC(C4)C2)C3)cc1 do in these assays?
Lmaj promast: 101*; ABCB1 inh: 0; ABCG2 block: 1; WT yeast gro inh: 97*; RAM inhibit: -1

How did Clc1ccc(CSc2nnc(-c3sccc3-n3cccc3)o2)cc1 do in these assays?
Lmaj promast: 1; ABCB1 inh: 0; ABCG2 block: 2; WT yeast gro inh: 50; RAM inhibit: 7

How did CCn1nc(CC(=O)O)c2ccccc2c1=O do in these assays?
Lmaj promast: -2; ABCB1 inh: 0; ABCG2 block: 3; WT yeast gro inh: 7; RAM inhibit: 0

Results for CC1CCCN(C(=O)C2CCN(CC3CC=CCC3)CC2)C1 (stereo not given) ?
Lmaj promast: 94*; ABCB1 inh: 0; ABCG2 block: 4; WT yeast gro inh: 0; RAM inhibit: 0

Results for O=C(c1ccco1)N1CCN(C(c2ccccc2F)c2nnnn2Cc2cccs2)CC1 (stereo not given) ?
Lmaj promast: 36; ABCB1 inh: 2; ABCG2 block: 2; WT yeast gro inh: 17; RAM inhibit: 0

How did CC1(C)CC(=O)c2sc(NC(=O)CCS(=O)(=O)c3ccccc3)nc2C1 do in these assays?
Lmaj promast: 78*; ABCB1 inh: 0; ABCG2 block: 4; WT yeast gro inh: -17; RAM inhibit: 1

Results for O=C(NCCN1CCOCC1)c1ccc(=O)n(Cc2ccc(Cl)cc2)c1 ?
Lmaj promast: -3; ABCB1 inh: 0; ABCG2 block: 1; WT yeast gro inh: 3; RAM inhibit: 0

What do the screens show for `O=C(Nc1nnc(-c2cccs2)s1)C1CC1`?
Lmaj promast: 3; ABCB1 inh: 0; ABCG2 block: 6; WT yeast gro inh: -7; RAM inhibit: 4

How did CCCOC(=O)c1ccc(Oc2coc3c(CN(CC)CC)c(O)ccc3c2=O)cc1 do in these assays?
Lmaj promast: -4; ABCB1 inh: 0; ABCG2 block: 3; WT yeast gro inh: -10; RAM inhibit: 1

How did Cn1c(=O)n(CCc2ccccc2)c(=O)c2c1nc1n2CCCN1CCc1ccccc1 do in these assays?
Lmaj promast: 28; ABCB1 inh: 2; ABCG2 block: 10; WT yeast gro inh: 67*; RAM inhibit: 4

Results for Fc1ccc(-c2nnsc2Sc2ccccn2)cc1 ?
Lmaj promast: 0; ABCB1 inh: 1; ABCG2 block: 10; WT yeast gro inh: -3; RAM inhibit: 4

How did Cc1cccc(CN2C(=O)CCSc3ccc(Cl)cc32)c1 do in these assays?
Lmaj promast: 1; ABCB1 inh: 1; ABCG2 block: 2; WT yeast gro inh: -5; RAM inhibit: 3

What do the screens show for `Cc1ccc(C(=O)N(C)CC(=O)Nc2ccc(F)c(F)c2F)o1`?
Lmaj promast: -4; ABCB1 inh: 0; ABCG2 block: 15; WT yeast gro inh: -1; RAM inhibit: 0

Results for CN(C)S(=O)(=O)c1ccc(C(=O)NCC(=O)N/N=C/c2ccccc2Cl)cc1 ?
Lmaj promast: 68*; ABCB1 inh: 0; ABCG2 block: 0; WT yeast gro inh: -5; RAM inhibit: 5

What do the screens show for `O=C(CCc1ccccc1)NC(NC(=S)Nc1ccc(Cl)cc1)C(Cl)(Cl)Cl` (stereo not given)?
Lmaj promast: 5; ABCB1 inh: -1; ABCG2 block: 0; WT yeast gro inh: 4; RAM inhibit: 2

What do the screens show for `CS(=O)(=O)N(Cc1ccccc1)c1ccccc1C(=O)O`?
Lmaj promast: -5; ABCB1 inh: 0; ABCG2 block: 1; WT yeast gro inh: -18; RAM inhibit: 0

How did Cc1cc(N2CCC(C)CC2)nc(NCc2ccccc2)n1 do in these assays?
Lmaj promast: 86*; ABCB1 inh: 0; ABCG2 block: -1; WT yeast gro inh: 63; RAM inhibit: 3

Results for COc1ccc(-c2cc(C(=O)Nc3ccccc3SC)no2)cc1OC ?
Lmaj promast: -9; ABCB1 inh: 0; ABCG2 block: 10; WT yeast gro inh: 16; RAM inhibit: 8.7*

How did CO/N=C/NC(=O)NOCc1ncc(C(F)(F)F)cc1Cl do in these assays?
Lmaj promast: -5; ABCB1 inh: 1; ABCG2 block: 3; WT yeast gro inh: -21; RAM inhibit: 2

What do the screens show for `O=C(Nc1ccc(NC(=O)C2CCCCC2)nc1)c1cccs1`?
Lmaj promast: 99*; ABCB1 inh: 0; ABCG2 block: 1; WT yeast gro inh: -1; RAM inhibit: 6

What do the screens show for `CCC(=O)Nc1ccc(Cl)c(NC(=S)NC(C)=O)c1`?
Lmaj promast: 2; ABCB1 inh: 1; ABCG2 block: 6; WT yeast gro inh: -8; RAM inhibit: 0

Results for CCC(=O)N1CCN(c2ccc(NC(=O)c3ccc4c(c3)OCO4)cc2)CC1 ?
Lmaj promast: -6; ABCB1 inh: 1; ABCG2 block: 4; WT yeast gro inh: 9; RAM inhibit: 3

What do the screens show for `COc1ccc(CCNC(=O)CCc2ccc(S(=O)(=O)NCC(C)C)cc2)cc1OC`?
Lmaj promast: -1; ABCB1 inh: 0; ABCG2 block: 5; WT yeast gro inh: -8; RAM inhibit: 2

What do the screens show for `CCn1c(SCC(=O)Nc2sc3c(c2C#N)CCCC3)nnc1-c1ccncc1`?
Lmaj promast: 5; ABCB1 inh: 2; ABCG2 block: 8; WT yeast gro inh: -2; RAM inhibit: 11*

How did Cc1cc(C)c(S(C)(=O)=O)c(Oc2cccc(C(F)(F)F)c2)n1 do in these assays?
Lmaj promast: -5; ABCB1 inh: 1; ABCG2 block: 9; WT yeast gro inh: -6; RAM inhibit: 0

What do the screens show for `O=C1/C(=C/c2cccnc2)CCC/C1=C\c1cccnc1`?
Lmaj promast: 100*; ABCB1 inh: 0; ABCG2 block: 0; WT yeast gro inh: 28; RAM inhibit: 0

How did COc1ccc(C(=O)N2CCN(C3CCC(c4ccccc4)CC3)CC2)cc1OC (stereo not given) do in these assays?
Lmaj promast: 88*; ABCB1 inh: 0; ABCG2 block: 2; WT yeast gro inh: 2; RAM inhibit: 0

What do the screens show for `CCC1(C)NC(=O)N(CC(=O)N2N=C(c3ccccc3)CC2c2ccc(OC)cc2)C1=O` (stereo not given)?
Lmaj promast: -4; ABCB1 inh: 1; ABCG2 block: 3; WT yeast gro inh: -11; RAM inhibit: 0
